Assay outcomes as filed in PubChem BioAssay.
RGS16-Gao HTS = RGS16-Galphao interaction regulator (human); binding response (% of control), % at 10 µM; O15492+P09471; bead-based flow cytometry RGS16-Galphao binding, fluorescence; actives lie on both sides; actives 0.38% (n = 220,000);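 note: Galphao activated by GDP with aluminum fluoride before binding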
RGS8-Gao = regulators of human RGS8-Galphao interaction; P09471; multiplexed bead flow cytometry, RGS8-Galphao binding; actives lie on both sides; response (percent of control binding), % at 10 µM; actives 0.34% (n = 220,000); AID 1423; in the data active = response below about 60% or above about 140%; inactive = in between;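 note: Galphao activated as the GDP aluminium fluoride complex binding bead-coupled RGS8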
ABCB1 inh = human ABCB1 inhibition, ABCG2 as counter-screen. P08183. CCRF-Adr cells, JC-1 efflux, flow cytometry. actives 0.067% (n = 190,000). inhibition, % at 6.6 µM; in the data active = inhibition above about 40%;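 note: 0% = vehicle and 100% = reference inhibitor; higher value means more JC-1 retained so stronger ABCB1 efflux block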
RGS7-Gao = human RGS7-Galphao interaction regulation; P09471; Multiplexed bead flow cytometry, RGS7-Galphao binding; actives lie on both sides; binding response (% of control), % at 10 µM; actives 0.35% (n = 220,000); in the data active = binding response below about 49% or above about 150%; inconclusive = no clear call, values can overlap the other calls; inactive = in between;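 note: fluorescent Galphao held in activated GDP-AlF4 state binding bead-coupled RGS7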
ABCG2 block = inhibitors of human ABCG2 transporter, ABCB1 counter-screen; IgMXP3 cells, JC-1 efflux, flow cytometry; inhibition, % at 6.6 µM; actives 0.1% (n = 190,000); Q9UNQ0;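 active = inhibition above 80%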;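 note: 0% = DMSO and 100% = nicardipine control wells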
Target sequence (Q9UNQ0 whole entry, looked up): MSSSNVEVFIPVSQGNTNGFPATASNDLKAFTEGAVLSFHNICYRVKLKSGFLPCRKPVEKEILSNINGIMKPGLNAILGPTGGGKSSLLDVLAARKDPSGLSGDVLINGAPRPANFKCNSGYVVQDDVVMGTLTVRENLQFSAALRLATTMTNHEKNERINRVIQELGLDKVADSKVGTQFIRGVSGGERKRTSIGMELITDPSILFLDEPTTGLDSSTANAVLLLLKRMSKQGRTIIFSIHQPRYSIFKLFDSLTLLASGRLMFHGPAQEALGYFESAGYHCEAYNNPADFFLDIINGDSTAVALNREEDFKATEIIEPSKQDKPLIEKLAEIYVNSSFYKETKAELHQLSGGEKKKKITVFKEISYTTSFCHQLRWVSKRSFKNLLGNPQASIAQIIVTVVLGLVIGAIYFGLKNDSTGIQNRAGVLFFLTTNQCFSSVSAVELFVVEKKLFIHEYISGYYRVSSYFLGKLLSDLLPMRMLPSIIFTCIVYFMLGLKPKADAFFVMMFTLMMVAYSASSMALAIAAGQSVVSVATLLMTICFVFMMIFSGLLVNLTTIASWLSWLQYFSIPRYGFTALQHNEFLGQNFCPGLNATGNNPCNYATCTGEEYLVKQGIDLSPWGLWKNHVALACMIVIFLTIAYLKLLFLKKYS
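test system = two drug-resistant human cell lines, ABCG2 and ABCB1 | amount = 3 million cells/mL final, two lines in 1:1 ratio | reagent = JC-1 transporter substrate | doses = one concentration, 6.6 µM final | incubation = 10 min at 25 °C | signal = flow cytometric JC-1 green MFI at 530 nm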
RGS4-Gao reg = human RGS4-Galphao interaction regulation. P09471. Multiplexed bead flow cytometry, RGS4-Galphao binding; actives lie on both sides. binding response (% of control), % at 10 µM. actives 0.33% (n = 220,000); in the data active = binding response below about 49% or above about 150%; inactive = in between;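 note: fluorescent Galphao activated with aluminum fluoride binding bead-coupled RGS4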
RGS-Gao = regulators of human RGS4-Galphao interaction; AID 1504; actives 99% (n = 1,600); shares compounds with RGS16-Gao HTS; multiplexed bead flow cytometry, RGS–Galpha-o binding; RGS4–Galpha-o binding response, % at 10 µM;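 note: fluorescently labeled Galpha-o bound to GDP with aluminium fluoride binding biotinylated RGS beads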
Biotin-avidin = interferes with biotinylated probe binding to avidin beads; shares compounds with RGS16-Gao HTS; streptavidin beads, fluorescein-biotin binding, flow cytometry; inhibition, % at 10 µM; 1,700 tested, under 10 active;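 active = inhibition above 50%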;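 note: median green fluorescence of gated singlet beads compared with DMSO control wells; 0% = DMSO wells and 100% = complete loss of bead fluorescence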
RGS8-Gao single = confirmation of regulators of human RGS8-Galphao interaction. shares compounds with RGS16-Gao HTS. bead-based flow cytometry RGS8-Galphao binding, fluorescence; actives lie on both sides. binding response (% of control), % at 10 µM. actives 3% (n = 1,700). AID 1836; in the data active = binding response below about 72% or above about 130%; inactive = in between;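 note: Galphao activated as GDP AlF4 complex before binding bead RGS8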
RGS7-Gao single = confirmation of regulators of human RGS7-Galphao interaction. shares compounds with RGS16-Gao HTS. actives 7.8% (n = 1,700). bead-based flow cytometry RGS7-Galphao binding; actives lie on both sides. response (percent of control binding), % at 10 µM; in the data active = response below about 75% or above about 130%; inactive = in between;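 note: fluorescent Galphao activated with GDP and aluminum fluoride binding bead-coupled RGS7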
RGS16-Gao conf = RGS16-Galphao interaction regulation, single point confirmation | actives 4% (n = 1,700) | AID 1838 | response (% of control binding), % at 10 µM | bead-based flow cytometry, RGS16-Galphao binding; actives lie on both sides | shares compounds with RGS16-Gao HTS; in the data active = response below about 74% or above about 130%; inactive = in between;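 note: Galphao activated as the GDP aluminium fluoride complex binding bead-coupled RGS16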
RGS4-Gao single = confirmation of regulators of human RGS4-Galphao interaction | actives 4% (n = 1,700) | shares compounds with RGS16-Gao HTS | RGS4-Galphao binding, multiplexed bead flow cytometry; actives lie on both sides | AID 1840 | binding response (% of control), % at 10 µM; in the data active = binding response below about 74% or above about 130%; inactive = in between
RGS19-Gao conf = RGS19-Galphao interaction regulation, single point confirmation | shares compounds with RGS16-Gao HTS | bead-based flow cytometry RGS19-Galphao binding; actives lie on both sides | response (percent of control binding), % at 10 µM | actives 5% (n = 1,700) | AID 1841; in the data active = response below about 50% or above about 160%; inactive = in between;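 note: 100% = no compound control and 0% = blank background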
* = called active by the depositor; ? = inconclusive; . = no result given; [ ] = remark or other dose. The list is not random: actives were taken first. Their share in the collection is about 0.83%. Unless noted, the rule behind the calls is not given here.

SMILES | RGS16-Gao HTS | RGS8-Gao | ABCB1 inh | RGS7-Gao | ABCG2 block | RGS4-Gao reg | RGS-Gao | Biotin-avidin | RGS8-Gao single | RGS7-Gao single | RGS16-Gao conf | RGS4-Gao single | RGS19-Gao conf
Cc1nn(Cc2ccccc2)c(Cl)c1C(=O)OCC(=O)N1CCCC1 | 102 | 102 | 0 | 99 | 2 | 102 | . | . | . | . | . | . | .
O=C(Nc1ccccc1)c1cc([N+](=O)[O-])ccc1N1CCNCC1 | 96 | 59* | 1 | ? | 2 | 89 | 89* | -2 | 104 | 101 | 105 | 104 | 93
O=C(CN1CC=C(c2ccccc2)CC1)Nc1cc(Cl)ccc1Cl | 101 | 100 | 1 | 104 | 4 | 104 | . | . | . | . | . | . | .
C=CCN1CC[C@]23c4c5ccc(O)c4O[C@H]2C(=O)CC[C@@]3(O)[C@H]1C5 | 54 | 57* | 0 | 34* | 2 | 48* | . | 0 | 101 | 104 | 101 | 100 | 107
COc1cc(CC2(CCc3ccncc3)C(=O)N(C)C(=O)N(C)C2=O)cc(OC)c1OC | 87 | 58* | 1 | 59 | 7 | 101 | 101* | 2 | 97 | 92 | 95 | 94 | 92
Cc1ccc(S(=O)(=O)N2CCCCC2)cc1NC(=O)CN1CC=C(c2ccccc2)CC1 | 332 | 142*[activator] | 4 | 122 | 27 | 118 | 118* | 0 | 111 | 114 | 110 | 112 | 107
CCN1CCN(c2ccc([N+](=O)[O-])cc2C(=O)OC)CC1 | 107 | 102 | 1 | 99 | 3 | 101 | . | . | . | . | . | . | .
